This note sets out measurements from ChEMBL document CHEMBL1122686, “Troponoids. 6. Troponylpiperazines: a new class of dopamine agonists” (1984).

The subject of experiment [1] is Rattus norvegicus. Put plainly: Inhibition of the 6-OHDA-induced Hypokinesia in rat, at 50 mg/Kg sc, expressed as cumulative ambulation score; inactive. It counts as functional, organism-based. The essentials:
(§1)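 Male Sprague-Dawley rats (~280 g), anesthetized with pentobarbital, got 6-OHDA (26 µg/4 µL) bilaterally into the anterolateral hypothalamus. Four days later, only near-akinetic rats in a 36-square open field were used. Doses were free base, given sc in distilled water or Tween 80 suspension. Ambulation (all four limbs in one square) was scored in six 2-min periods at 15–120 min, then summed.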

Experiment [2] concerns Rattus norvegicus. Put plainly: Inhibition of the 6-OHDA-induced Hypokinesia in rat, at 50 mg/Kg sc, expressed as cumulative ambulation score. It counts as functional. An outline of the steps:
as §1

Experiment [3] relates to Rattus norvegicus. Put plainly: Inhibition of the 6-OHDA-induced Hypokinesia in rat, at 25 mg/Kg sc, expressed as cumulative ambulation score. In kind it is functional. An outline of the steps: as §1
The subject of experiment [4] is Rattus norvegicus. Put plainly: Rotational behavior induced by the compound in rat with a unilateral 6-OHDA-induced lesion of the Nigro-striatal dopamine, at 25 mg/Kg sc; duration of activity=4 hr. In kind it is functional. An outline of the steps:
(§2)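 Rats (~250 g at surgery, pentobarbital 40 mg/kg ip) received unilateral 6-OHDA (8 µg in 3 µL) to lesion the nigrostriatal pathway. At 3–4 weeks, rats turning 8–10 times/min after apomorphine 0.25 mg/kg sc were selected. They were housed singly, food-restricted to 350–400 g, dosed sc (free base) in groups of 4–8, and placed at once in automatic rotometers. Total contralateral turns (mean ± SEM) and duration of action (h) were recorded.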

The species entered for experiment [5] is Rattus norvegicus. Put plainly: Duration of activity in rat. In kind it is functional. An outline of the steps:
as §2

For experiment [6], the system named is Rattus norvegicus. Put plainly: Rotational behavior induced by the compound in rat with a unilateral 6-OHDA-induced lesion of the Nigro-striatal dopamine, at 75 mg/Kg sc. In kind it is functional. An outline of the steps:
as §2

Experiment [7] deals with Rattus norvegicus. Put plainly: Rotational behavior induced by the compound in rat with a unilateral 6-OHDA-induced lesion of the Nigro-striatal dopamine, at 50 mg/Kg sc; duration of activity=6 hr. In kind it is functional. An outline of the steps:
as §2

The subject of experiment [8] is Rattus norvegicus. Put plainly: Inhibition of the 6-OHDA-induced Hypokinesia in rat, at 25 mg/Kg sc, expressed as cumulative ambulation score; inactive. In kind it is functional, organism-based. The essentials:
as §1

In experiment [9] the test system is Rattus norvegicus. In words: Rotational behavior induced by the compound in rat with a unilateral 6-OHDA-induced lesion of the Nigro-striatal dopamine, at 50 mg/Kg sc, duration of activity=6 hr. In kind it is functional.
Experiment [10] relates to Rattus norvegicus. Put plainly: Rotational behavior induced by the compound in rat with a unilateral 6-OHDA-induced lesion of the Nigro-striatal dopamine, at 75 mg/Kg sc; duration of activity=9 hr. It counts as functional.
Experiment [11] has as its system Rattus norvegicus. In words: Rotational behavior induced by the compound in rat with a unilateral 6-OHDA-induced lesion of the Nigro-striatal dopamine, at 25 mg/Kg sc; duration of activity=5 hr. In kind it is functional.
Experiment [12] relates to Rattus norvegicus. Put plainly: Percent decrease on dopamine agonist-induced rotation in unilaterally 6-OH-DA-lesioned rat at 0.5 mg/kg. In kind it is functional. An outline of the steps:
(§3)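 Rats were unilaterally 6-OHDA-lesioned and apomorphine-screened for rotation. Haloperidol (0.1, 0.25 or 0.5 mg/kg ip) or vehicle was given 1 h before the DA agonist (75 mg/kg sc). Total contralateral turns were counted automatically in rotometers (mean ± SEM). Percent decrease was taken relative to vehicle pretreatment, with significance by Student's t test.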

In experiment [13] the test system is Rattus norvegicus. In words: Percent decrease on dopamine agonist-induced rotation in unilaterally 6-OH-DA-lesioned rat at 0.25 mg/kg. In kind it is functional. The essentials: as §3
The subject of experiment [14] is Rattus norvegicus. In words: Effect on dopamine agonist-induced rotation in unilaterally 6-OH-DA-lesioned rat at 0.5 mg/kg, ip; Compound 35 was injected subcutaneously at 75 mg/kg. It counts as functional. An outline of the steps:
as §3

Experiment [15] relates to Rattus norvegicus. Put plainly: Drug pretreatment vs. vehicle pretreatment; statistical analysis by Student''s t test at 0.1 mg/kg; NS-Not Significant. It counts as functional, organism-based. Also noted: dose 0.1 mg/kg. An outline of the steps:
as §3

Experiment [16] concerns Rattus norvegicus. In words: Effect on dopamine agonist-induced rotation in unilaterally 6-OH-DA-lesioned rat at 0.1 mg/kg, ip; Compound 35 was injected subcutaneously at 75 mg/kg. It counts as functional. An outline of the steps: as §3
In experiment [17] the test system is Rattus norvegicus. Put plainly: Percent decrease on dopamine agonist-induced rotation in unilaterally 6-OH-DA-lesioned rat at 0.1 mg/kg. In kind it is functional. The essentials: as §3
Experiment [18] has as its system Rattus norvegicus. In words: Effect on dopamine agonist-induced rotation in unilaterally 6-OH-DA-lesioned rat at 0.25 mg/kg, ip; Compound 35 was injected subcutaneously at 75 mg/kg. It counts as functional. The essentials: as §3
The subject of experiment [19] is Rattus norvegicus. In words: Rotational behavior induced by the compound in rats with a unilateral 6-OHDA-induced lesion of the Nigro-striatal dopamine, at 50 mg/Kg sc; duration of activity=6 hr. It counts as functional. An outline of the steps: as §2
Experiment [20] is filed under the species Rattus norvegicus. Put plainly: Duration of activity was determined. It counts as functional. An outline of the steps: as §2
The subject of experiment [21] is Rattus norvegicus. In words: Rotational behavior induced by the compound in rats with a unilateral 6-OHDA-induced lesion of the Nigro-striatal dopamine, at 8 mg/Kg sc. It counts as functional. An outline of the steps: as §2
For experiment [22], the system named is Rattus norvegicus. Put plainly: Inhibition of the 6-OHDA-induced Hypokinesia in rat, at 10 mg/Kg sc, expressed as cumulative ambulation score. It counts as functional. The essentials:
as §1

Activity calls are given as the source filed them. The calls are words filed in the database; no cut-off is given here.

Consider `CCCCN1CCN(c2cccccc2=O)CC1`, for which the Score entry in the experiment on Rattus norvegicus [1] is “inactive”. In turn, `N#CCN1CCN(c2cccccc2=O)CC1` displayed a Score with Rattus norvegicus [2] of 126. As to `CC1CCN(c2cccccc2=O)CC1`, the Score result in the experiment on Rattus norvegicus [1] was “inactive”.

`CC(O)CN1CCN(c2cccccc2=O)CC1` (stereo not given): the Score in the experiment with Rattus norvegicus [2] came to 400; with Rattus norvegicus [3], 190. Regarding `O=C1CCCCCC1N1CCN(CCO)CC1` (stereo not given), the Score result in the experiment on Rattus norvegicus [1] was “inactive”. For the compound `CN1CCC(c2cccccc2=O)CC1`, in the experiment with Rattus norvegicus [1], the Score entry was “inactive”. Take `CC(=O)NCCN1CCN(c2cccccc2=O)CC1`: the Score entry in the experiment on Rattus norvegicus [1] is “inactive”. Turning to `NC(=O)CN1CCN(c2cccccc2=O)CC1`, the Score result in the experiment with Rattus norvegicus [1] was “inactive”.

Turning to `CCOCCN1CCN(c2cccccc2=O)CC1.O=C(O)/C=C\C(=O)O`, the Score with Rattus norvegicus [2] turned out to be 67. As to `O=c1cccccc1N1CCN(CCO)CC1`, the Score with Rattus norvegicus [4] is recorded as 369; in the experiment on Rattus norvegicus [6], 4582; in the experiment with Rattus norvegicus [7], 1378; in the experiment with Rattus norvegicus [2], 187; in the experiment with Rattus norvegicus [3], 88. Further, the Duration of action in the experiment filed under Rattus norvegicus [5] came out at 12 h. Regarding `CCOC(=O)CN1CCN(c2cccccc2=O)CC1`, the Score entry in the experiment with Rattus norvegicus [1] was “inactive”. `Br.O=c1c(Br)ccccc1N1CCN(CCO)CC1` displayed a Score in the experiment with Rattus norvegicus [2] of 136.

For `CC(C)(C)N1CCN(c2cccccc2=O)CC1`, the Score entry in the experiment on Rattus norvegicus [1] was “inactive”. With `CC(O)C(C)N1CCN(c2cccccc2=O)CC1` (stereo not given), the Score result in the experiment on Rattus norvegicus [8] is “inactive”.

For the compound `O=c1cccccc1N1CCN(CCCO)CC1`, the Score in the experiment on Rattus norvegicus [2] was determined as 71. Consider `CN1CCCN(c2cccccc2=O)CC1`, for which, in the experiment with Rattus norvegicus [1], the Score entry was “inactive”.

`CN1CCN(c2cccccc2=O)CC1.O=C(O)/C=C\C(=O)O`: the Score in the experiment on Rattus norvegicus [9] came to 1814; in the experiment with Rattus norvegicus [10] it was 2842; with Rattus norvegicus [11], 551; with Rattus norvegicus [2] it was 278. For the same compound, the Duration of action in the experiment listed under Rattus norvegicus [5] came to 9 h. As to `CC(CO)N1CCN(c2cccccc2=O)CC1` (stereo not given), the Score entry with Rattus norvegicus [8] was “inactive”. As to `O=C(CCCN1CCC(O)(c2ccc(Cl)cc2)CC1)c1ccc(F)cc1` [HALOPERIDOL], the values for the Decrease in the experiment with Rattus norvegicus [12], in the experiment on Rattus norvegicus [13] and in the experiment on Rattus norvegicus [17] were -77%, -56% and -33%, respectively. For the same compound, the “Total no. of turns” value amounted to 567 in the experiment on Rattus norvegicus [14], 1626 in the experiment with Rattus norvegicus [16] and 1055 in the experiment on Rattus norvegicus [18]. Moreover, the P result with Rattus norvegicus [15] is “inactive”. Take `OCCN1CCN(c2ccccc2)CC1`: in the experiment with Rattus norvegicus [1], the Score entry was “inactive”. `CC(C)(C)C(=O)OCCN1CCN(c2cccccc2=O)CC1.O=C(O)/C=C\C(=O)O` came in with a Score in the experiment on Rattus norvegicus [2] of 137. Same read-out and setting: under `CCN1CCN(c2cccccc2=O)CC1` stands 70. Take `O=c1cccccc1N1CCN(CCOc2ccccc2)CC1`: in the experiment with Rattus norvegicus [1], the Score result is “inactive”. For the compound `CC(=O)OCCN1CCN(c2cccccc2=O)CC1`, the Score in the experiment with Rattus norvegicus [4] is 743; in the experiment with Rattus norvegicus [6], 3640; with Rattus norvegicus [19] it was 1485; in the experiment on Rattus norvegicus [2], 232; in the experiment with Rattus norvegicus [3], 106. The Duration of action in the experiment listed under Rattus norvegicus [5] was found to be 10 h. In the experiment on Rattus norvegicus [2], `O=c1cccccc1N1CCNCC1` returned a Score of 55. For the compound `O=c1ccc(Cl)ccc1N1CCN(CCO)CC1`, the Score result in the experiment on Rattus norvegicus [1] was “inactive”. Turning to `O=c1cccccc1N1CCN(CC(O)CO)CC1` (stereo not given), in the experiment with Rattus norvegicus [2], the Score is 58.

Compound `CC(C)C[C@H]1C(=O)N2CCC[C@H]2[C@]2(O)O[C@](NC(=O)[C@@H]3C=C4c5cccc6[nH]c(Br)c(c56)C[C@H]4N(C)C3)(C(C)C)C(=O)N12` [BROMOCRIPTINE] showed a Duration of action in the experiment listed under Rattus norvegicus [20] of 18 h. Further, the results for the Score in the experiment on Rattus norvegicus [21] and in the experiment on Rattus norvegicus [22] were 4868 and 112, respectively. Regarding `CN1CCN(c2ccccc2)CC1`, in the experiment with Rattus norvegicus [1], the Score result is “inactive”. The compound `CC(C)N1CCN(c2cccccc2=O)CC1` yielded a Score in the experiment with Rattus norvegicus [2] of 431. Still for that read-out and setting: under `CCCN1CCN(c2cccccc2=O)CC1` stands 159. As to `CC(C)CN1CCN(c2cccccc2=O)CC1.O=C(O)/C=C\C(=O)O`, the Score in the experiment on Rattus norvegicus [3] was 372.
